# Experimental data reported in ChEMBL document CHEMBL4346727, “Synthesis and pharmacological evaluation of novel N-Mannich bases derived from 5,5-diphenyl and 5,5-di(propan-2-yl)imidazolidine-2,4-dione core” (Bioorg Med Chem Lett, 2019).
# Active and inactive are the calls of the source. The calls are words filed in the database; no cut-off is given here.
# Tests used:
# [1] = Neurotoxicity in CD1 mouse at 25 mg/kg, ip measured after 1 hr by rotarod test; conditions: in vivo
# [2] = Neurotoxicity in CD1 mouse at 25 mg/kg, ip measured after 30 mins by rotarod test; conditions: in vivo, 0.5 h
# Mus musculus [3] = experiment: Anti-inflammatory activity in CD1 mouse model assessed as formalin-induced nociception by measuring AUC during inflammatory phase at 11 mg/kg, ip measured for 5 mins by formalin test relative to control; format: functional
# [4] = Neurotoxicity in CD1 mouse at 100 mg/kg, ip and measured after 0.5 to 4 hrs by rotarod test; format: toxicity, organism-based; conditions: in vivo
# In short: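 Rotarod neurotoxicity screen in mice after intraperitoneal dosing. For the 6 Hz series the count is mice out of four showing neurotoxicity, scored as inability to grasp the rotarod or muscle spasms, at 0.25–4 h. For the initial screen the minimum toxic dose is taken from 30, 100 and 300 mg/kg at 0.5 and 4 h.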
# Mus musculus [5] = experiment: Anticonvulsant activity in CD1 mouse assessed as protection against 32 mA current-induced seizure at 100 mg/kg, ip measured after 4 hrs by 6 Hz psychomotor seizure test
# Mus musculus [6] = experiment: Anticonvulsant activity in ip dosed CD1 mouse assessed as protection against 32 mA current-induced seizure by 6 Hz psychomotor seizure test; format: functional
# In short: (§1)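 Median effective doses were quantified in the maximal electroshock, subcutaneous pentylenetetrazole and 6 Hz tests after intraperitoneal dosing in mice or oral dosing in rats, at the time of peak effect. ED50 values are reported with ranges in parentheses.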
# Mus musculus [7] = experiment: Anticonvulsant activity in CD1 mouse assessed as protection against subcutaneous pentylenetetrazole-induced seizures at 300 mg/kg, ip and measured after 4 hrs; format: functional, organism-based
# In short: (§2)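 Mice were screened after intraperitoneal doses of 30, 100 and 300 mg/kg in the maximal electroshock and subcutaneous pentylenetetrazole tests, examined at 0.5 and 4 h. The value recorded is the minimum dose showing activity. No activity up to 300 mg/kg is scored as absent.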
# Mus musculus [8] = experiment: Anticonvulsant activity in ip dosed CD1 mouse assessed as protection against subcutaneous pentylenetetrazole-induced seizures; format: functional
# In short: as §1
# Mus musculus [9] = experiment: Anticonvulsant activity in ip dosed CD1 mouse assessed as time to peak effect on protection against 50 mA current-induced seizures; format: functional
# In short: as §1
# [10] = Neurotoxicity in Sprague-Dawley rat at 30 mg/kg, po measured after 30 mins by rotarod test; format: toxicity, organism-based; conditions: in vivo, 0.5 h
# In short: (§3)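 Rats given one oral dose of 30 mg/kg and tested on the rotarod at 0.25, 0.5, 1, 2, 4 and 6 h.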
# [11] = Neurotoxicity in ip dosed CD1 mouse assessed as time to peak effect by rotarod test; format: toxicity, organism-based; conditions: in vivo
# Mus musculus [12] = experiment: Anticonvulsant activity in CD1 mouse assessed as protection against 32 mA current-induced seizure at 25 mg/kg, ip measured after 1 hr by 6 Hz psychomotor seizure test
# Mus musculus [13] = experiment: Anticonvulsant activity in ip dosed CD1 mouse assessed as protection against 50 mA current-induced seizure and measured after 4 hrs by maximal electroshock seizure test; format: functional; conditions: read-out: MED
# In short: as §2
# [14] = Neurotoxicity in CD1 mouse at 50 mg/kg, ip measured after 15 mins by rotarod test; conditions: in vivo, 0.25 h
# [15] = Neurotoxicity in ip dosed CD1 mouse and measured after 0.5 hrs by rotarod test; format: toxicity, organism-based; conditions: in vivo
# In short: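 Mice dosed intraperitoneally at 30, 100 and 300 mg/kg, then tested on the rotarod at 0.5 h and 4 h. The value recorded is the minimum dose at which neurotoxicity appeared. A dash means no neurotoxicity at the top dose of 300 mg/kg.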
# [16] = Neurotoxicity in Sprague-Dawley rat at 30 mg/kg, po measured after 1 hr by rotarod test; format: toxicity, organism-based; conditions: in vivo
# In short: as §3
# [17] = Neurotoxicity in CD1 mouse at 25 mg/kg, ip measured after 15 mins by rotarod test; conditions: in vivo, 0.25 h
# Mus musculus [18] = experiment: Anticonvulsant activity in CD1 mouse assessed as protection against 32 mA current-induced seizure at 25 mg/kg, ip measured after 2 hrs by 6 Hz psychomotor seizure test
# [19] = Neurotoxicity in CD1 mouse at 50 mg/kg, ip measured after 1 hr by rotarod test; conditions: in vivo
# Mus musculus [20] = experiment: Anticonvulsant activity in ip dosed CD1 mouse assessed as time to peak effect on protection against 32 mA current-induced seizure by 6 Hz psychomotor seizure test; format: functional
# In short: as §1
# [21] = Neurotoxicity in ip dosed CD1 mouse model by rotarod test; format: toxicity, organism-based; conditions: in vivo
# Mus musculus [22] = experiment: Anticonvulsant activity in ip dosed CD1 mouse assessed as protection against 50 mA current-induced seizures; format: functional
# In short: as §1
# Mus musculus [23] = experiment: Anticonvulsant activity in CD1 mouse assessed as protection against 32 mA current-induced seizure at 25 mg/kg, ip measured after 4 hrs by 6 Hz psychomotor seizure test
# [24] = Neurotoxicity in CD1 mouse at 50 mg/kg, ip measured after 4 hrs by rotarod test; conditions: in vivo
smiles,measurement,setting,value
CN1CCN(CN2C(=O)NC(c3ccccc3)(c3ccccc3)C2=O)CC1,Activity,[1],Non-Toxic
same,Activity,[2],Non-Toxic
same,Activity,Mus musculus [3],90.3%
same,Activity,[4],Toxic
same,Activity,Mus musculus [5],Active
same,ED50,Mus musculus [6],12.2 mg/kg
same,Activity,Mus musculus [7],inactive
same,ED50,Mus musculus [8],> 80 mg/kg
same,Time,Mus musculus [9],4 h
same,Activity,[10],Non-Toxic
same,Time,[11],1 h
same,Activity,Mus musculus [12],Active
same,minimal effective dose,Mus musculus [13],10 mg/kg
same,Activity,[14],Non-Toxic
same,minimal neurotoxic dose,[15],100 mg/kg
same,Activity,[16],Non-Toxic
same,Activity,[17],Non-Toxic
same,Activity,Mus musculus [18],inactive
same,Activity,[19],Non-Toxic
same,Time,Mus musculus [20],1 h
same,TD50,[21],75.5 mg/kg
same,ED50,Mus musculus [22],11.1 mg/kg
same,Activity,Mus musculus [23],inactive
same,Activity,[24],Non-Toxic
